From ChEMBL document CHEMBL4364340, “Discovery of N-(1-Acryloylazetidin-3-yl)-2-(1H-indol-1-yl)acetamides as Covalent Inhibitors of KRASG12C” (ACS Med Chem Lett, 2019)
Values after ≈ are worked out from the molar mass of the structure shown.

Legend:
[1] = test system: GTPase KRas (Homo sapiens), P01116 [G12C]; test: Inhibition of KRAS G12C mutant (unknown origin) assessed as pseudo first order rate constant incubated for 0.02 to 20 hrs in presence of GDP by rapidfire mass spectrometry analysis
Method in brief: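 GDP-bound KRASG12C (2 μM) with 10 μM compound. Intact-protein MS measures covalent adduct at Cys12 after 0.02, 0.2, 2 and 20 h. Conversions between 10% and 90% are converted to kobs/[I] (M–1 s–1) under pseudo-first-order kinetics.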

[2] = Half life of compound in phosphate buffer at pH 7.4 in presence of GSH by LC/MS analysis; type: physicochemical; details: phosphate buffer with GSH
Method in brief: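 Intrinsic thiol reactivity toward 5 mM glutathione. Half-life is taken from the rate at which parent compound disappears.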

[3] = test system: GTPase KRas (Homo sapiens), P01116 [G12C]; test: Inhibition of KRAS G12C mutant (unknown origin) at 10 uM incubated for 0.02 hrs in presence of GDP by rapidfire mass spectrometry analysis relative to control
Method in brief: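 Intact-protein mass spectrometry of covalent adduct formation at Cys12 of GDP-bound KRASG12C. Test compound at 10 μM, with read-outs at 0.02, 0.2, 2 and 20 h. Values are the relative % of protein bound, measured directly under pseudo-first-order conditions. Earlier incubations in the paper used 2 μM protein.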

[4] = test system: GTPase KRas (Homo sapiens), P01116 [G12C]; test: Inhibition of KRAS G12C mutant (unknown origin) at 10 uM incubated for 0.2 hrs in presence of GDP by rapidfire mass spectrometry analysis relative to control
Method in brief: (§1)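 GDP-bound KRASG12C (2 μM) incubated with 10 μM compound. Intact-protein mass spectrometry quantifies relative % covalent adduct at Cys12 at the stated time point.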

[5] = test system: GTPase KRas (Homo sapiens), P01116 [G12C]; test: Inhibition of KRAS G12C mutant (unknown origin) at 10 uM incubated for 20 hrs in presence of GDP by rapidfire mass spectrometry analysis relative to control; method in brief: as §1
[6] = test system: GTPase KRas (Homo sapiens), P01116 [G12C]; test: Inhibition of KRAS G12C mutant (unknown origin) at 10 uM incubated for 2 hrs in presence of GDP by rapidfire mass spectrometry analysis relative to control; method in brief: as §1
GTPase KRas [7] = target: GTPase KRas (Homo sapiens, UniProt P01116, G12C); test: Inhibition of KRAS G12C mutant in human MIAPaCa2 cells assessed as reduction in EGF-induced ERK1/2 phosphorylation incubated for 4 hrs followed by EGF addition by luminescence based assay; type: cell-based
GTPase KRas [8] = target: GTPase KRas (Homo sapiens, UniProt P01116, C118A/G12C); test: Inhibition of GDP bound N terminal His-tagged KRAS G12C/C118A mutant (unknown origin) (1 to 169 residues) assessed as reduction in SOS-mediated guanine nucleotide exchange preincubated for 2 hrs followed by addition of SOS and GTP and measured after 1 hr by alphascreen assay
Method in brief: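 Inhibitor preincubated with protein 2 h, then SOS1 and GTP added to exchange GTP into the nucleotide site. GTP loading read as proximity of RAF Ras-binding domain, which binds only active KRAS. IC50 from dose response.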

[9] = Intrinsic clearance in mouse liver microsomes at 1 uM measured after 30 mins in presence of NADPH by LC-MS analysis; type: ADME, Microsome; details: read-out: CLH
[10] = Volume of distribution at steady state in rat at […]; type: ADME, organism-based; details: in vivo
Method in brief: (§2)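 Mouse and rat PK: single 1 mg/kg iv dose given in 100% DMSO, and 10 mg/kg po dose given in 1% Tween 80, 2% HPMC, 97% water.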

[11] = Half-life in mouse at 10 mg/kg, po; type: ADME, organism-based; details: in vivo; method in brief: as §2
[12] = Hepatic intrinsic clearance in human hepatocytes assessed per 10^6 cells at 0.5 uM after 60 mins; type: ADME, cell-based, Hepatocyte; details: read-out: CLH
Method in brief: (§3)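 Intrinsic clearance in mouse, rat or human hepatocytes. Compound at 0.5 μM, 0.5 million cells/mL, incubated 60 min.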

[13] = Intrinsic clearance in human liver microsomes at 1 uM measured after 30 mins in presence of NADPH by LC-MS analysis; type: ADME, Microsome; details: read-out: CLH
[14] = Half-life in rat at 10 mg/kg, po; type: ADME, organism-based; details: in vivo; method in brief: as §2
[15] = Clearance in mouse at […]; type: ADME, organism-based; details: in vivo; method in brief: as §2
[16] = Plasma protein binding in mouse assessed as unbound fraction at 5 uM by ultracentrifugation method; type: ADME, cell-free
Method in brief: (§4)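 Plasma protein binding measured by ultracentrifugation, compound at 5 μM.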

[17] = Plasma protein binding in human assessed as unbound fraction at 5 uM by ultracentrifugation method; type: ADME, cell-free; method in brief: as §4
[18] = Volume of distribution at steady state in mouse at […]; type: ADME, organism-based; details: in vivo; method in brief: as §2
[19] = Intrinsic clearance in rat liver microsomes at 1 uM measured after 30 mins in presence of NADPH by LC-MS analysis; type: ADME, Microsome; details: read-out: CLH
[20] = Oral bioavailability in mouse at 10 mg/kg; type: ADME, organism-based; details: in vivo; method in brief: as §2
[21] = Hepatic intrinsic clearance in mouse hepatocytes assessed per 10^6 cells at 0.5 uM after 60 mins; type: ADME, cell-based, Hepatocyte; details: read-out: CLH; method in brief: as §3
[22] = Solubility of compound in FASIIF measured after 72 hrs by HPLC; type: physicochemical; details: FaSSIF
Method in brief: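 Solubility in fasted-state simulated intestinal fluid, measured by HPLC after equilibration at room temperature for 72 h.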

[23] = Clearance in rat at […]; type: ADME, organism-based; details: in vivo; method in brief: as §2
[24] = Plasma protein binding in rat assessed as unbound fraction at 5 uM by ultracentrifugation method; type: ADME, cell-free; method in brief: as §4
[25] = Hepatic intrinsic clearance in rat hepatocytes assessed per 10^6 cells at 0.5 uM after 60 mins; type: ADME, cell-based, Hepatocyte; details: read-out: CLH; method in brief: as §3
[26] = Oral bioavailability in rat at 10 mg/kg; type: ADME, organism-based; details: in vivo; method in brief: as §2
A549 = test: Cytotoxicity against human A549 cells assessed as reduction in cell viability measured after 72 hrs by Celltiter-Glo luminescent cell viability assay; type: functional, cell-based; details: A549, 72 h
Method in brief: (§5)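 Cell viability in MIA PaCa-2 (KRAS p.G12C) or A549 (KRAS p.G12S) cells, read by CellTiter-Glo luminescence.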

MIA PaCa-2 = test: Cytotoxicity against human MIAPaCa2 cells assessed as reduction in cell viability measured after 72 hrs by Celltiter-Glo luminescent cell viability assay; type: functional, cell-based; details: MIA PaCa-2, 72 h; method in brief: as §5

| SMILES | K [1] [M⁻¹ s⁻¹] | half-life [2] [h] | inhibition [3] [%] | inhibition [4] [%] | inhibition [5] [%] | inhibition [6] [%] | IC50 (GTPase KRas [7]) [nM] | also measured |
| --- | --- | --- | --- | --- | --- | --- | --- | --- |
| C=CC(=O)N1CC(NC(=O)Cn2c(C)c(C(=O)N3CCc4c(cccc4OC)C3)c3cc(Br)ccc32)C1 | 256 | 1.67 | 14 | 91 | 100 | 100 | 1680 | – |
| C=CC(=O)N1CC(NC(=O)COc2ccc(Br)cc2)C1 | 0.3 | – | – | – | – | – | – | – |
| C=CC(=O)N1CC(NC(=O)Cn2cc(C(=O)N(C)Cc3ccccc3)c3cc(Br)ccc32)C1 | 6 | 1.67 | – | – | 100 | 35 | – | – |
| C=CC(=O)N1CC(NC(=O)Cn2c(C)c(C(=O)N3CCc4c(cccc4OC)C3)c3cc(Br)cc(C)c32)C1 | 83 | 1.67 | – | 39 | – | 100 | 299 | – |
| C=CC(=O)N1CC(NC(=O)COc2ccc(Br)cc2C(=O)N2CC=C(c3ccccc3)C2)C1 | 26 | 1.67 | – | – | – | – | 11300 | IC50 (GTPase KRas [8]): 2780 nM |
| C=CC(=O)N1CC(NC(=O)Cn2cc(C(=O)N3CCc4c(Cl)cccc4C3)c3cc(Br)ccc32)C1 | 188 | 1.67 | – | 67 | 100 | 100 | – | – |
| C=CC(=O)N1CC(NC(=O)Cn2c(C)c(C(=O)N3CCc4c(cccc4OC)C3)c3cc(Cl)ccc32)C1 | 69 | 1.67 | – | 34 | 100 | 100 | 3550 | – |
| C=CC(=O)N1CC(NC(=O)Cn2cc(C(=O)N3CCc4c(cccc4OC)C3)c3cc(Br)ccc32)C1 | 230 | 1.67 | 13 | 92 | 100 | 100 | 11400 | – |
| C=CC(=O)N1CC(NC(=O)Cn2ccc3cc(Br)ccc32)C1 | 2 | 1.67 | – | – | 67 | 14 | – | IC50 (GTPase KRas [8]): > 250000 nM |
| C=CC(=O)N1CC(NC(=O)Cn2cc(C(=O)N3CCc4ccccc4C3)c3cc(Br)ccc32)C1 | 308 | 1.67 | 0 | 100 | 100 | 100 | – | – |
| C=CC(=O)N1CC(NC(=O)COc2ccc(Br)cc2NC(=O)c2cc(C)no2)C1 | 2 | – | – | – | 63 | 11 | – | – |
| C=CC(=O)N1CC(NC(=O)Cn2cc(C(=O)N3CCc4c(cccc4OC)C3)c3cc(Br)cc(C)c32)C1 | > 400 | 1.67 | – | 100 | 100 | 100 | – | – |
| C=CC(=O)N1CC(NC(=O)Cn2c(C)c(C(=O)N3CCc4c(cccc4OC)C3)c3cc(Cl)cc(C)c32)C1 | 583 | 1.67 | 40 | 85 | 100 | 100 | – | – |
| C=CC(=O)N1CC(NC(=O)Cn2c(C3CC3)c(C(=O)N3CCc4c(cccc4OC)C3)c3cc(Cl)cc(C)c32)C1 | 2640 | 1.33 | 69 | 94 | 100 | 100 | – | microsomal CLint at 1 µM [9]: 708 µL/min/mg; Vdss [10]: 2.6 L/kg; half-life [11]: 0.9 h; hepatocyte CLint at 0.5 µM [12]: 53 µL/min/1e6 cells; microsomal CLint at 1 µM [13]: 161 µL/min/mg; half-life [14]: 0.7 h; CL/F [15]: 107 mL/min/kg; fraction unbound at 5 µM [16]: 0.02; fraction unbound at 5 µM [17]: 0.04; Vdss [18]: 2.9 L/kg; microsomal CLint at 1 µM [19]: 197 µL/min/mg; bioavailability [20]: 8%; hepatocyte CLint at 0.5 µM [21]: 228 µL/min/1e6 cells; solubility at 72 h [22]: 252 µM (≈ 141 µg/mL); CL/F [23]: 65 mL/min/kg; fraction unbound at 5 µM [24]: 0.02; hepatocyte CLint at 0.5 µM [25]: 293 µL/min/1e6 cells; bioavailability [26]: < 1%; IC50 (A549): 9330 nM; IC50 (MIA PaCa-2): 67 nM |
| C=CC(=O)N1CC(NC(=O)Cn2cc(C(=O)N3CCc4c(F)cccc4C3)c3cc(Br)ccc32)C1 | 247 | 1.67 | – | 77 | 100 | 100 | – | – |
| C=CC(=O)N1CC(NC(=O)Cn2cc(C(=O)N3CCc4cc(F)ccc4C3)c3cc(Br)ccc32)C1 | 326 | 1.67 | – | 86 | 100 | 100 | – | – |
| C=CC(=O)N1CC(NC(=O)Cn2c(C3CC3)c(C(=O)N3CCc4c(cccc4OC)C3)c3cc(Br)ccc32)C1 | 549 | 1.67 | 35 | 90 | – | 100 | 604 | – |
| C=CC(=O)N1CC(NC(=O)Cn2cc(C(=O)N3CCc4cc(Cl)ccc4C3)c3cc(Br)ccc32)C1 | 132 | 1.67 | – | 55 | 100 | 100 | – | – |
| C=CC(=O)N1CC(NC(=O)Cn2cc(C(=O)NCc3ccccc3)c3cc(Br)ccc32)C1 | 5 | 1.67 | – | – | 93 | 29 | – | – |
| C=CC(=O)N1CC(NC(=O)Cn2cc(C(=O)NCCc3ccccc3)c3cc(Br)ccc32)C1 | 12 | 1.67 | – | – | 100 | 59 | – | – |
